From ChEMBL document CHEMBL5705885, “CYT387, a selective JAK1/JAK2 inhibitor: in vitro assessment of kinase selectivity and preclinical studies using cell lines and primary cells from polycythemia vera patients” (Leukemia, 2009)

How the values were obtained:
[1] = target: Serine/threonine-protein kinase 26 (Homo sapiens, UniProt Q9P289); conditions: dose 100.0 nM
[2] = target: Platelet-derived growth factor receptor alpha (Homo sapiens, UniProt P16234); experiment: Inhibition of PDGFRA (unknown origin)
Platelet-derived growth factor receptor alpha, sequence (P16234 whole entry): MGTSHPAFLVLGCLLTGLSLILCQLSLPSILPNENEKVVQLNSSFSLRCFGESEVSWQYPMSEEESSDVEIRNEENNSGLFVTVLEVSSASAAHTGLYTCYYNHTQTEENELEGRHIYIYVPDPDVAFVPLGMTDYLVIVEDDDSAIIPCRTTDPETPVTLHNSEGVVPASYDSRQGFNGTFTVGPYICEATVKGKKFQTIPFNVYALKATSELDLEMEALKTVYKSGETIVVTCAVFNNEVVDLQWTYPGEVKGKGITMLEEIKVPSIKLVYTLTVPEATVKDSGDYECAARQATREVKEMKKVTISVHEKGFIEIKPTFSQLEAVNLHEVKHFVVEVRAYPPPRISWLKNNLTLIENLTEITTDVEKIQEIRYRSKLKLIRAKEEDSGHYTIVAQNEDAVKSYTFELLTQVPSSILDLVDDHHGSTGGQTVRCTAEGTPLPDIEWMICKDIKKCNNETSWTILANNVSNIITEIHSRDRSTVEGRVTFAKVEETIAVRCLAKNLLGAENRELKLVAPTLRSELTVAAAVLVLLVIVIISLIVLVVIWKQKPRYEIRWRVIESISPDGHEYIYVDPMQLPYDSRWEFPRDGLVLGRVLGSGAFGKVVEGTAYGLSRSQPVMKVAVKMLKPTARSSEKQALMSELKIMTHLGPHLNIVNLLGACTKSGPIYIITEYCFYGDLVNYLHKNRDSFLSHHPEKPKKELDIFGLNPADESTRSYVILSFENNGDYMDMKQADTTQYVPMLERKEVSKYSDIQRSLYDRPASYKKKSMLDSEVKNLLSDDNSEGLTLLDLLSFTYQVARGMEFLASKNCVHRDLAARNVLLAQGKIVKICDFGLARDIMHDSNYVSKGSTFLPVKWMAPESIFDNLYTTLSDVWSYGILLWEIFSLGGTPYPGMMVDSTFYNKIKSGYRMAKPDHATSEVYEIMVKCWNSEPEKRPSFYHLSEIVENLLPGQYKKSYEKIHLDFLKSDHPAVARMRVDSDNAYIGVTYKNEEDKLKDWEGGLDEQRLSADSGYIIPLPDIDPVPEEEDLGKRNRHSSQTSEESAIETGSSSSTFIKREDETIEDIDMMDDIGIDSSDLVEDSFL

[3] = target: Signal transducer and activator of transcription 5A (Homo sapiens) (UniProt P42229); experiment: Inhibition of STAT5 phosphorylation in human HEL cells by Western blot analysis; type: cell-based; conditions: dose <= 1.0 µM
Method in brief: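 HEL cells were starved overnight in RPMI with 1% FCS, then exposed to compound for 2 h at 37 °C. Cells were lysed in RIPA buffer (50 mM HEPES pH 7.4, 150 mM NaCl, 1% Triton X-100, deoxycholate, 0.1% SDS) with protease and phosphatase inhibitors. Protein was quantified by Bradford assay and blots were developed by chemiluminescence. Membranes were stripped and reprobed for total STAT5.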

[4] = target: Beta-adrenergic receptor kinase 1 (Homo sapiens, UniProt P25098); experiment: Inhibition of ADRBK1 (unknown origin)
Beta-adrenergic receptor kinase 1, sequence (P25098 whole entry): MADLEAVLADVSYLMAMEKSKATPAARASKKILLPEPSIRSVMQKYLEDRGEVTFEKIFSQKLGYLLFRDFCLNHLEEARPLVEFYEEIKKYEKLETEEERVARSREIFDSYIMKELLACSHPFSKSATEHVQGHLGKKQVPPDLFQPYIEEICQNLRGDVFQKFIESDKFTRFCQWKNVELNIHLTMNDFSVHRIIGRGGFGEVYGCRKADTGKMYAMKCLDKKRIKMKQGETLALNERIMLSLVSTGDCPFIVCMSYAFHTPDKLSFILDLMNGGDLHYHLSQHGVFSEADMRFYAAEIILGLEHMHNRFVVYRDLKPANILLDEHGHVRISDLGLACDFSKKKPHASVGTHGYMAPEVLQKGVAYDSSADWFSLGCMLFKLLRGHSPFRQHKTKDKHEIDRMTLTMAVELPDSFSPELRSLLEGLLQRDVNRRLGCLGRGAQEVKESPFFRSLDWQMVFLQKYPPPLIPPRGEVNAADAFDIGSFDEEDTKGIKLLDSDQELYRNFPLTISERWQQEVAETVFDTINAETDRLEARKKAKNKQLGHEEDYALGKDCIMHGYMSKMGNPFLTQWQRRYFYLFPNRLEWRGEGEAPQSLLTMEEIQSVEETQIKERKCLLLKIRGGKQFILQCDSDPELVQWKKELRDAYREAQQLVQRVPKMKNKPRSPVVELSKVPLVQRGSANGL

CMK = experiment: Antiproliferative activity against human CMK cells harboring JAK3A572V mutant measured after 72 hrs by Alamar blue staining based analysis; type: functional, cell-based
Method in brief: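 Cells were exposed for 72 h at 37 °C under 5% CO2 to compound made up as DMSO stock and diluted in culture medium. Proliferation was then read by Alamar Blue.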

Rhodopsin kinase GRK7 = Rhodopsin kinase GRK7 (Homo sapiens, UniProt Q8WTQ7); experiment: Inhibition of GRK7 (unknown origin)
[5] = target: Mitogen-activated protein kinase kinase kinase kinase 2 (Homo sapiens) (UniProt Q12851); conditions: dose 100.0 nM
[6] = target: Tyrosine-protein kinase SYK (Homo sapiens, UniProt P43405); experiment: Inhibition of SYK (unknown origin)
[7] = target: Serine/threonine-protein kinase D2 (Homo sapiens, UniProt Q9BZL6); experiment: Inhibition of PRKD2 (unknown origin)
[8] = target: Serine/threonine-protein kinase TBK1 (Homo sapiens) (UniProt Q9UHD2); conditions: dose 100.0 nM
[9] = target: Dual specificity protein kinase CLK1 (Homo sapiens, UniProt P49759); conditions: dose 100.0 nM
BaF3 = experiment: Antiproliferative activity against mouse BaF3 cells harboring MPLW515L measured after 72 hrs by Alamar blue staining based analysis; type: functional, cell-based; conditions: BaF3, 72 h
Method in brief: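 Ba/F3 murine cells expressing JAK2V617F or MPLW515L. Compound stocks in DMSO were diluted into culture medium. After 72 h at 37 °C in 5% CO2, proliferation was quantified with the Alamar Blue assay.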

[10] = target: Muscle, skeletal receptor tyrosine-protein kinase (Homo sapiens, UniProt O15146); experiment: Inhibition of MUSK (unknown origin)
[11] = target: Testis-specific serine/threonine-protein kinase 1 (Homo sapiens) (UniProt Q9BXA7); conditions: dose 100.0 nM
[12] = target: Mitogen-activated protein kinase kinase kinase 8 (Homo sapiens, UniProt P41279); experiment: Inhibition of MAP3K8 (unknown origin)
Ephrin type-B receptor 1 = Ephrin type-B receptor 1 (Homo sapiens, UniProt P54762); experiment: Inhibition of EPHB1 (unknown origin)
[13] = target: T1, Serine/threonine-protein kinase PAK 4 (Homo sapiens, UniProt O96013); conditions: dose 100.0 nM
[14] = target: Serine/threonine-protein kinase N1 (Homo sapiens, UniProt Q16512); conditions: dose 100.0 nM
[15] = target: Activin receptor type-1B (Homo sapiens) (UniProt P36896); conditions: dose 100.0 nM
[16] = target: Macrophage-stimulating protein receptor (Homo sapiens, UniProt Q04912); conditions: dose 100.0 nM
[17] = target: Protein kinase C gamma type (Homo sapiens, UniProt P05129); experiment: Inhibition of PRKCG (unknown origin)
[18] = target: Cyclin-dependent kinase 5/CDK5 activator 1 (Homo sapiens) (UniProt Q00535+Q15078); conditions: dose 100.0 nM
[19] = target: Ribosomal protein S6 kinase beta-1 (Homo sapiens, UniProt P23443); conditions: dose 100.0 nM
[20] = target: High affinity nerve growth factor receptor (Homo sapiens, UniProt P04629); experiment: Inhibition of NTRK1 (unknown origin)
Insulin receptor = Insulin receptor (Homo sapiens, UniProt P06213); experiment: Inhibition of INSR (unknown origin)
[21] = target: Serine/threonine-protein kinase PAK 2 (Homo sapiens, UniProt Q13177); experiment: Inhibition of PAK2 (unknown origin)
[22] = Inhibition of CDK2/cyclin A (unknown origin); design: species or system Homo sapiens
[23] = target: Ephrin type-B receptor 1 (Homo sapiens) (UniProt P54762); conditions: dose 100.0 nM
[24] = target: Mitogen-activated protein kinase 11 (Homo sapiens, UniProt Q15759); experiment: Inhibition of MAPK11 (unknown origin)
[25] = target: Myosin light chain kinase 2, skeletal/cardiac muscle (Homo sapiens, UniProt Q9H1R3); conditions: dose 100.0 nM
Myosin light chain kinase 2, skeletal/cardiac muscle, sequence (Q9H1R3 whole entry): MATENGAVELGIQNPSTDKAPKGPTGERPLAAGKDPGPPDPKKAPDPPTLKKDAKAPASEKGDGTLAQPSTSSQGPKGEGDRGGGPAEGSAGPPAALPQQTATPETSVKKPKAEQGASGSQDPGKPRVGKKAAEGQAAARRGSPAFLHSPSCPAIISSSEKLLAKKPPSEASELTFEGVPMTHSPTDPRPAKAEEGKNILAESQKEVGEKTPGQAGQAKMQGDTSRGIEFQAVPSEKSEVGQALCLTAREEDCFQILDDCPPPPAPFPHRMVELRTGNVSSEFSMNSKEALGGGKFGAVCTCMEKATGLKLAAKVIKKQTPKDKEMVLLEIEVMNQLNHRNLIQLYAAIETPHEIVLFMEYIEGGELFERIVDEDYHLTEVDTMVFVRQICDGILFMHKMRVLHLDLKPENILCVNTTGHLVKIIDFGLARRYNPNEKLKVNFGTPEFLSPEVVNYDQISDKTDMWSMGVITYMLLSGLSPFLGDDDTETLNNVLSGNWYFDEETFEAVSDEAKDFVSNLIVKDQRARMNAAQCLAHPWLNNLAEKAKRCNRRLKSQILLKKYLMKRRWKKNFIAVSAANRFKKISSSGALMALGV

Activin receptor type-1B = Activin receptor type-1B (Homo sapiens, UniProt P36896); experiment: Inhibition of ACVR1B (unknown origin)
Aurora kinase B = Aurora kinase B (Homo sapiens, UniProt Q96GD4); experiment: Inhibition of AURKB (unknown origin)
Aurora kinase B, sequence (Q96GD4 whole entry): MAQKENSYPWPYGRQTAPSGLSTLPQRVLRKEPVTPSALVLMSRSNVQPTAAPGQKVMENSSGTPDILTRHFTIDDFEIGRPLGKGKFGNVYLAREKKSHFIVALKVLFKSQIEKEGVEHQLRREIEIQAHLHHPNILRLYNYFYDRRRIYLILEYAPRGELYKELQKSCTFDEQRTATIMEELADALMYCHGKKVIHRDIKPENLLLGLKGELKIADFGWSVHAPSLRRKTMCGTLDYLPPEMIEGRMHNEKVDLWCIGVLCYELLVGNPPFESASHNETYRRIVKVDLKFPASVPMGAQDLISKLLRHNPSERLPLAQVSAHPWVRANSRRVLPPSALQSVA

[26] = target: MAP kinase-activated protein kinase 5 (Homo sapiens, UniProt Q8IW41); experiment: Inhibition of MAPKAPK5 (unknown origin)
[27] = target: Mitogen-activated protein kinase 1 (Homo sapiens, UniProt P28482); conditions: dose 100.0 nM
[28] = target: Aurora kinase C (Homo sapiens) (UniProt Q9UQB9); conditions: dose 100.0 nM
[29] = target: Ribosomal protein S6 kinase alpha-3 (Homo sapiens, UniProt P51812); experiment: Inhibition of RPS6KA3 (unknown origin)
[30] = target: T1, Serine/threonine-protein kinase PAK 4; experiment: Inhibition of PAK4 (unknown origin)
[31] = target: Serine/threonine-protein kinase Nek9 (Homo sapiens, UniProt Q8TD19); experiment: Inhibition of NEK9 (unknown origin)
Serine/threonine-protein kinase Nek9, sequence (Q8TD19 whole entry): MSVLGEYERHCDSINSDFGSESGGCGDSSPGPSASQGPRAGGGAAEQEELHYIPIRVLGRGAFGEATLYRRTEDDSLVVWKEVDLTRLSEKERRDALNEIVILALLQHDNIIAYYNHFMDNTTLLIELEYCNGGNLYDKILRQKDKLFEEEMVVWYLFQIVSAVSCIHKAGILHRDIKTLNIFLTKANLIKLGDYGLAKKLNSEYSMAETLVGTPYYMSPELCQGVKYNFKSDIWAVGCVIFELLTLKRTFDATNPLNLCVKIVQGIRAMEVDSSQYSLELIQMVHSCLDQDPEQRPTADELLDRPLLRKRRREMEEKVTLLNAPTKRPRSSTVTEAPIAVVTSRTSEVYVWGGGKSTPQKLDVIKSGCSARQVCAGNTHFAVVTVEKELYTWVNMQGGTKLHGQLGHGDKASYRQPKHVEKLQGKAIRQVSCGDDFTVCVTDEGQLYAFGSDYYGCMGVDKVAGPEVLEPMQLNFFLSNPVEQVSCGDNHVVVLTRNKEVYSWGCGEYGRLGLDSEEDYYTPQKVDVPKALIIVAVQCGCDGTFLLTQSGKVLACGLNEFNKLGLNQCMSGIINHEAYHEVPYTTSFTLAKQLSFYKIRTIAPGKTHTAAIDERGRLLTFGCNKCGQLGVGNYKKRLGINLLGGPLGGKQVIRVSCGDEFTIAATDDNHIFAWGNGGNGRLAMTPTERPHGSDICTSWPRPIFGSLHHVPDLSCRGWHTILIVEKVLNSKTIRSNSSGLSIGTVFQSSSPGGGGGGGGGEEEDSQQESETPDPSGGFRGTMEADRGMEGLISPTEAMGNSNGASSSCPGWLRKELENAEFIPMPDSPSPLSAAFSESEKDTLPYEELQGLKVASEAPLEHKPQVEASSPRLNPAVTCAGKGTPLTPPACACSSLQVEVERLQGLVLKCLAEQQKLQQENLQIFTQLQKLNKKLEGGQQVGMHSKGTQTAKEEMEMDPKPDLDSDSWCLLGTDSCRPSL

Aurora kinase C = Aurora kinase C (Homo sapiens, UniProt Q9UQB9); experiment: Inhibition of AURKC (unknown origin)
Aurora kinase C, sequence (Q9UQB9 whole entry): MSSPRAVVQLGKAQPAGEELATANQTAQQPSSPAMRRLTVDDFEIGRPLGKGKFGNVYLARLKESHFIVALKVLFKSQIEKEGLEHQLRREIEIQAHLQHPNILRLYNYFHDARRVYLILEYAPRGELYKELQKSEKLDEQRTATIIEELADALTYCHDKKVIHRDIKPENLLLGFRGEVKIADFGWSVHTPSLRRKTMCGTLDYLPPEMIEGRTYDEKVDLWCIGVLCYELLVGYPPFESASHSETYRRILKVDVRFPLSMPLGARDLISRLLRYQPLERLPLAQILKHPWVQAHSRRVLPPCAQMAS

Ephrin type-A receptor 8 = Ephrin type-A receptor 8 (Homo sapiens, UniProt P29322); experiment: Inhibition of EPHA8 (unknown origin)
[32] = target: Calcium/calmodulin-dependent protein kinase type IV (Homo sapiens, UniProt Q16566); experiment: Inhibition of CAMK4 (unknown origin)
[33] = target: Serine/threonine-protein kinase Nek9 (Homo sapiens) (UniProt Q8TD19); conditions: dose 100.0 nM
Serine/threonine-protein kinase Nek9 (Homo sapiens), sequence (Q8TD19 whole entry): as the sequence (Q8TD19 whole entry) above

Ephrin type-A receptor 3 = Ephrin type-A receptor 3 (Homo sapiens, UniProt P29320); experiment: Inhibition of EPHA3 (unknown origin)
Ephrin type-A receptor 3, sequence (P29320 whole entry): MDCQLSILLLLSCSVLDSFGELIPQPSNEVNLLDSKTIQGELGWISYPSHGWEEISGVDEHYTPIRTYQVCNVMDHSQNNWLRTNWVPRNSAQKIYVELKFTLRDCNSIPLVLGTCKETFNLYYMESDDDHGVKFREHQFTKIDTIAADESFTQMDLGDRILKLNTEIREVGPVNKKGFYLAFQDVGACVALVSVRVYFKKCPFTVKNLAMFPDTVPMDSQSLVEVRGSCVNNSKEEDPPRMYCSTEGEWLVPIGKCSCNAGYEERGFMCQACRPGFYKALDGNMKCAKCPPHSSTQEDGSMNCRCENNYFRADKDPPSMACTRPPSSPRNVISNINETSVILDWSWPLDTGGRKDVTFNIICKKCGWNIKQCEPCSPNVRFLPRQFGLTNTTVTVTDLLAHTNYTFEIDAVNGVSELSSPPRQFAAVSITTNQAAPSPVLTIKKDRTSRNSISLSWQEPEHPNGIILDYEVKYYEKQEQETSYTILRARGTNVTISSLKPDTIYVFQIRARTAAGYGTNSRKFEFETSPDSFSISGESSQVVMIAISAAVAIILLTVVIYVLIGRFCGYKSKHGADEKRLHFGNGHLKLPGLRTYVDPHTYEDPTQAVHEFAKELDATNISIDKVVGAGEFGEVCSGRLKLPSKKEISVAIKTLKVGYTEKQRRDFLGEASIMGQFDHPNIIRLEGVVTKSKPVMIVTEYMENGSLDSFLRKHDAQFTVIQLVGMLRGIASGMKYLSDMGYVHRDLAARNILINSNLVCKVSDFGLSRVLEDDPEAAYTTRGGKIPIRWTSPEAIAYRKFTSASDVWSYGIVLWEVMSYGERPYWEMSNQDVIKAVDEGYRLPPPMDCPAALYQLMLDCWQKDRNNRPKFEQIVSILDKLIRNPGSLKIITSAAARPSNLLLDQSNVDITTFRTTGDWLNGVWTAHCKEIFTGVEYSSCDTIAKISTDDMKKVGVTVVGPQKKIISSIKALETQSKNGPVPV

N#CCNC(=O)c1ccc(-c2ccnc(Nc3ccc(N4CCOCC4)cc3)n2)cc1 [MOMELOTINIB]
inhibition [1]: < 50% | IC50 [2]: < 1000 nM | inhibition [3]: Dose-Dependent Effect | IC50 [4]: > 1000 nM | IC50 (CMK): 700 nM | IC50 (Rhodopsin kinase GRK7): > 1000 nM | inhibition [5]: < 50% | IC50 [6]: < 1000 nM | IC50 [7]: < 1000 nM | inhibition [8]: > 50% | inhibition [9]: < 50% | IC50 (BaF3): 200 nM | IC50 [10]: < 1000 nM | inhibition [11]: < 50% | IC50 [12]: < 1000 nM | IC50 (Ephrin type-B receptor 1): < 1000 nM | inhibition [13]: < 50% | inhibition [14]: < 50% | inhibition [15]: < 50% | inhibition [16]: < 50% | IC50 [17]: < 1000 nM | inhibition [18]: < 50% | inhibition [19]: < 50% | IC50 [20]: < 1000 nM | IC50 (Insulin receptor): > 1000 nM | IC50 [21]: > 1000 nM | IC50 [22]: < 100 nM | inhibition [23]: < 50% | IC50 [24]: > 1000 nM | inhibition [25]: < 50% | IC50 (Activin receptor type-1B): < 1000 nM | IC50 (Aurora kinase B): < 1000 nM | IC50 [26]: > 1000 nM | inhibition [27]: < 50% | inhibition [28]: < 50% | IC50 [29]: > 1000 nM | IC50 [30]: < 1000 nM | IC50 [31]: < 1000 nM | IC50 (Aurora kinase C): < 1000 nM | IC50 (Ephrin type-A receptor 8): > 1000 nM | IC50 [32]: > 1000 nM | inhibition [33]: < 50% | IC50 (Ephrin type-A receptor 3): > 1000 nM
